Activity calls are given as the source filed them. The calls are words filed in the database; no cut-off is given here.
Experiments:
Format in all cases: functional, cell-based
P2Y purinoceptor 6 [1] = target: T1, P2Y purinoceptor 6 (Homo sapiens, UniProt Q15077); assay: Agonist activity at human recombinant P2Y6 receptor expressed in 1321N1 cells assessed as PLC-mediated [3H]IP production
Procedure, shortened: (§1)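 Stable 1321N1 astrocytoma line expressing human P2Y6, grown to confluence and labelled 12 h in serum-free, inositol-free DMEM with 0.4 μCi myo-[3H]inositol. Agonists were added in Hepes pH 7.3 with LiCl for 20 min at 37 °C. The reaction was stopped with ice-cold 50 mM formic acid, neutralised with NH4OH, and [3H]inositol phosphates separated on Dowex AG 1-X8. EC50 came from four-parameter logistic fits; ratio to UDP EC50. Triplicates, ≥3 experiments.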

P2Y purinoceptor 4 [2] = target: T2, P2Y purinoceptor 4 (Homo sapiens, UniProt P51582); assay: Agonist activity at human recombinant P2Y4 receptor expressed in 1321N1 cells assessed as PLC-mediated [3H]IP production relative to UTP
T2 sequence (P51582 whole entry): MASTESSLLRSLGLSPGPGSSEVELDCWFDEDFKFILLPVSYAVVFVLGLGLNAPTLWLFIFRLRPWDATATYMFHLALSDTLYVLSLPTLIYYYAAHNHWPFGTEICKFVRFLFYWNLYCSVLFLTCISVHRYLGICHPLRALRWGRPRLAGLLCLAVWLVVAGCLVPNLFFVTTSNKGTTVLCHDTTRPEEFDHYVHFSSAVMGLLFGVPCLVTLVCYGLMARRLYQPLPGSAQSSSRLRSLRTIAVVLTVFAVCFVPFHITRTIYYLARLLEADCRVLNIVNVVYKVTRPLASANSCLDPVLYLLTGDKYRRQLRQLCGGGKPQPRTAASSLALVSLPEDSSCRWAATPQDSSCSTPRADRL

P2Y purinoceptor 2 [3] = target: T3, P2Y purinoceptor 2 (Homo sapiens, UniProt P41231); assay: Agonist activity at human recombinant P2Y2 receptor expressed in 1321N1 cells assessed as PLC-mediated [3H]IP production relative to UTP
T3 sequence (P41231 whole entry): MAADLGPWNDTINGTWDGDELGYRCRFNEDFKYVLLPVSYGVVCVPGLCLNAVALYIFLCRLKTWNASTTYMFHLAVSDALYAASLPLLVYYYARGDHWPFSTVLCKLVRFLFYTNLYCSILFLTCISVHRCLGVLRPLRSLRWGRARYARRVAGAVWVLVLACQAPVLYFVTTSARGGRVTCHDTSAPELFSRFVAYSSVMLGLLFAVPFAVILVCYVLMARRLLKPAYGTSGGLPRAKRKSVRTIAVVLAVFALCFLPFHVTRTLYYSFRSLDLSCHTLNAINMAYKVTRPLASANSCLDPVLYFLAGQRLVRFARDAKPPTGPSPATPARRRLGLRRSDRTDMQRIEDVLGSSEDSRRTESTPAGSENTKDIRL

P2Y purinoceptor 6 [4] = target: T1, P2Y purinoceptor 6; assay: Agonist activity at human recombinant P2Y6 receptor expressed in 1321N1 cells assessed as PLC-mediated [3H]IP production relative to UDP; procedure, shortened: as §1
P2Y purinoceptor 6 [5] = target: T1, P2Y purinoceptor 6; assay: Agonist activity at human recombinant P2Y6 receptor expressed in 1321N1 cells assessed as PLC-mediated [3H]IP production at 10 uM realtive to UDP
Procedure, shortened: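 Human P2Y6 in 1321N1 cells prelabelled with myo-[3H]inositol, then exposed to agonist at 10 μM in Hepes pH 7.3 with LiCl for 20 min at 37 °C. [3H]inositol phosphates were isolated by Dowex anion exchange. Response is expressed as % of the effect of a maximally effective UDP concentration in the same experiment.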

P2Y purinoceptor 4 [6] = target: T2, P2Y purinoceptor 4; assay: Agonist activity at human recombinant P2Y4 receptor expressed in 1321N1 cells assessed as PLC-mediated [3H]IP production relative to UTP at 10 uM
P2Y purinoceptor 2 [7] = target: T3, P2Y purinoceptor 2; assay: Agonist activity at human recombinant P2Y2 receptor expressed in 1321N1 cells assessed as PLC-mediated [3H]IP production
P2Y purinoceptor 4 [8] = target: T2, P2Y purinoceptor 4; assay: Agonist activity at human recombinant P2Y4 receptor expressed in 1321N1 cells assessed as PLC-mediated [3H]IP production

T1 sequence (Q15077 whole entry): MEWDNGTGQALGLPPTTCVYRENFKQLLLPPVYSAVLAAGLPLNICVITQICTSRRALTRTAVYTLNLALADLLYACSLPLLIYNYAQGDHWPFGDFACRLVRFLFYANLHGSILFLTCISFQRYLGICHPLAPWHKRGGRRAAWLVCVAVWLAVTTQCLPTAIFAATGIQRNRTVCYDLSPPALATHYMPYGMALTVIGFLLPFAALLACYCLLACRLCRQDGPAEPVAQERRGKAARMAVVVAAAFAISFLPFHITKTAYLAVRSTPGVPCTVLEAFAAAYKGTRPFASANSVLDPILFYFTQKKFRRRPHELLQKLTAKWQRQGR

| Compound | EC50 (P2Y purinoceptor 6 [1]) [µM] | Ratio EC50 (P2Y purinoceptor 4 [2]) | Ratio EC50 (P2Y purinoceptor 2 [3]) | Ratio EC50 (P2Y purinoceptor 6 [4]) | further results |
| --- | --- | --- | --- | --- | --- |
| CCSc1ccn([C@@H]2O[C@H](COP(=O)(O)OP(=O)(O)OC[C@H]3O[C@@H](n4ccc(SCC)nc4=O)[C@H](O)[C@@H]3O)[C@@H](O)[C@H]2O)c(=O)n1 |  |  |  |  | Efficacy (P2Y purinoceptor 6 [5]): < 50% |
| Nc1nc2c(ncn2[C@@H]2O[C@H](COP(=O)(O)OP(=O)(O)O)[C@@H](O)[C@H]2O)c(=O)[nH]1 | 45 | 90 | 54 | 500 |  |
| O=C(O)CCSc1ccn([C@@H]2O[C@H](COP(=O)(O)OP(=O)(O)O)[C@@H](O)[C@H]2O)c(=O)n1 | 1.1 |  |  |  |  |
| Nc1ncnc2c1ncn2[C@@H]1O[C@H](COP(=O)(O)OP(=O)(O)O)[C@@H](O)[C@H]1O [ADENOSINE DIPHOSPHATE] | 65 |  | 1.7 | > 7000 | Activity (P2Y purinoceptor 4 [6]): inactive |
| CCCCCCSc1ccn([C@@H]2O[C@H](COP(=O)(O)OP(=O)(O)O)[C@@H](O)[C@H]2O)c(=O)n1 | 4.9 |  |  |  |  |
| C=CCSc1ccn([C@@H]2O[C@H](COP(=O)(O)OP(=O)(O)O)[C@@H](O)[C@H]2O)c(=O)n1 | 0.56 |  |  |  |  |
| O=c1[nH]c(=S)ccn1[C@@H]1O[C@H](COP(=O)(O)OP(=O)(O)O)[C@@H](O)[C@H]1O | 0.08 | 0.32 | 0.53 | 6 |  |
| O=C(O)CCCSc1ccn([C@@H]2O[C@H](COP(=O)(O)OP(=O)(O)O)[C@@H](O)[C@H]2O)c(=O)n1 | 8.8 |  |  |  |  |
| O=c1nc(SCc2ccccc2)ccn1[C@@H]1O[C@H](COP(=O)(O)OP(=O)(O)OC[C@H]2O[C@@H](n3ccc(SCc4ccccc4)nc3=O)[C@H](O)[C@@H]2O)[C@@H](O)[C@H]1O |  |  |  |  | Efficacy (P2Y purinoceptor 6 [5]): < 50% |
| O=c1ccn([C@@H]2O[C@H](COP(=O)(O)OP(=O)(O)OC[C@H]3O[C@@H](n4ccc(=O)[nH]c4=O)[C@H](O)[C@@H]3O)[C@@H](O)[C@H]2O)c(=O)[nH]1 | 2.3 |  |  |  |  |
| O=c1[nH]c(=O)n([C@@H]2O[C@H](COP(=O)(O)OP(=O)(O)O)[C@@H](O)[C@H]2O)cc1I | 0.015 | 55 | 17 | 1.1 |  |
| O=C(O)CSc1ccn([C@@H]2O[C@H](COP(=O)(O)OP(=O)(O)O)[C@@H](O)[C@H]2O)c(=O)n1 | 1.7 |  |  |  |  |
| Cn1c(=O)ccn([C@@H]2O[C@H](COP(=O)(O)OP(=O)(O)O)[C@@H](O)[C@H]2O)c1=O | 3.3 | 47 | 24 | 250 |  |
| Nc1ccn([C@@H]2O[C@H](COP(=O)(O)OP(=O)(O)O)[C@@H](O)[C@H]2O)c(=O)n1 | 88 |  | 110 | 1000 | Activity (P2Y purinoceptor 4 [6]): inactive |
| NC(=O)CSc1ccn([C@@H]2O[C@H](COP(=O)(O)OP(=O)(O)O)[C@@H](O)[C@H]2O)c(=O)n1 | 18 |  |  |  |  |
| CSc1ccn([C@@H]2O[C@H](COP(=O)(O)OP(=O)(O)O)[C@@H](O)[C@H]2O)c(=O)n1 | 2.3 |  |  |  |  |
| CCSc1ccn([C@@H]2O[C@H](COP(=O)(O)OP(=O)(O)O)[C@@H](O)[C@H]2O)c(=O)n1 | 0.28 |  |  |  |  |
| O=c1nc(SCc2ccccc2)ccn1[C@@H]1O[C@H](COP(=O)(O)OP(=O)(O)O)[C@@H](O)[C@H]1O | 0.8 |  |  |  |  |

Second part, led by results:

| EC50 (P2Y purinoceptor 6 [1]) [µM] | Ratio EC50 (P2Y purinoceptor 4 [2]) | Ratio EC50 (P2Y purinoceptor 2 [3]) | Ratio EC50 (P2Y purinoceptor 6 [4]) | Compound | further results |
| --- | --- | --- | --- | --- | --- |
| 0.06 | 4.8 | 0.71 | 4 | O=c1ccn([C@@H]2O[C@H](COP(=O)(O)OP(=O)(O)O)[C@@H](O)[C@H]2O)c(=S)[nH]1 |  |
| 0.23 |  |  |  | O=c1ccn([C@]23CC2[C@H](COP(=O)(O)OP(=O)(O)O)[C@@H](O)C3)c(=O)[nH]1 (some centres undefined) |  |
| 3.9 | 16 | 1.3 | 300 | N[C@@H]1[C@H](O)[C@@H](COP(=O)(O)OP(=O)(O)O)O[C@H]1n1ccc(=O)[nH]c1=O |  |
| 3.5 |  |  |  | O=c1ccn([C@@H]2O[C@@]3(COP(=O)(O)OP(=O)(O)O)C[C@H]3[C@H]2O)c(=O)[nH]1 |  |
| 2.5 | 42 | 17 | 190 | O=c1ccn([C@@H]2O[C@H](COP(=O)(O)OP(=O)(O)O)C[C@H]2O)c(=O)[nH]1 | EC50 (P2Y purinoceptor 2 [7]): 0.81 µM; EC50 (P2Y purinoceptor 4 [8]): 3.1 µM |
|  | 1.7 | 2 | > 7000 | O=c1ccn([C@@H]2C3C[C@@]3(COP(=O)(O)OP(=O)(O)O)[C@@H](O)[C@H]2O)c(=O)[nH]1 (some centres undefined) |  |
| 5.5 | 7.1 | 11 | 420 | O=c1ccn([C@@H]2O[C@H](COP(=O)(O)OP(=O)(O)O)[C@@H](O)[C@@H]2F)c(=O)[nH]1 |  |
| 1.5 | 15 | 100 | 120 | [N-]=[N+]=N[C@@H]1[C@H](O)[C@@H](COP(=O)(O)OP(=O)(O)O)O[C@H]1n1ccc(=O)[nH]c1=O |  |
| 0.013 |  |  |  | O=c1ccn([C@@H]2O[C@H](COP(=O)(O)OP(=O)(O)O)[C@@H](O)[C@H]2O)c(=O)[nH]1 [URIDINE_DIPHOSPHATE] |  |
